# Sampled rows, rich in hits. Any-hit rate of the full collection: about 3.1%.
# rCAG RNA binder = binds r(CAG) RNA repeats; r(CAG) RNA repeat, TO-PRO-1 dye displacement fluorescence; inhibition, % at 3 µM; 370,000 compounds, 1.3% hits;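 active means inhibition above the plate cutoff, the mean of all test compounds on that plate plus 3 SD, cut at about 35% in these data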;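 further: 0% = DMSO alone and 100% = 100 µM mitoxantrone as full dye displacement; higher means more dye released from RNA so lower well fluorescence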
# LEDGF integ inh = blocks HIV-1 LEDGF/p75-dependent DNA integration. TR-FRET IN-LEDGF/p75 DNA integration, Eu/Cy5. inhibition, % at 3.7 µM. 370,000 compounds, 0.64% hits;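 active means inhibition above the screen-wide mean plus 3 SD, cut at about 13% in these data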;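 further: signal is the Cy5 over europium emission ratio at 671 and 618 nm; 0% = plate median of compound wells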
# UHRF1 MBD2 ctr = human UHRF1 methylated DNA binding inhibitors | Q96T88 | 370,000 compounds, 0.75% hits | inhibition, % at 4.4 µM | UHRF1 binding to methylated oligo, TR-FRET; in the data active means inhibition above about 21%;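 further: UHRF1 SRA domain binding a hemimethylated CpG hairpin DNA probe; 0% = median of test compound wells and 100% = reference inhibitor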
# CSN inh = CSN deneddylation inhibition; Purified CSN, SCF-Nedd8-OG deneddylation, fluorescence polarization; inhibition, % at 12.5 µM; 360,000 compounds, 0.38% hits; AID 651999;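 active means pattern-corrected inhibition above about 35%, with an unprinted fluorescence ratio check between 0.5 and 1.5, limit read from the data, passing the limit was not always enough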;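 further: 0% = enzyme with substrate and 100% = substrate without enzyme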
# Target sequence (Q92905 whole entry, looked up, one chain of several): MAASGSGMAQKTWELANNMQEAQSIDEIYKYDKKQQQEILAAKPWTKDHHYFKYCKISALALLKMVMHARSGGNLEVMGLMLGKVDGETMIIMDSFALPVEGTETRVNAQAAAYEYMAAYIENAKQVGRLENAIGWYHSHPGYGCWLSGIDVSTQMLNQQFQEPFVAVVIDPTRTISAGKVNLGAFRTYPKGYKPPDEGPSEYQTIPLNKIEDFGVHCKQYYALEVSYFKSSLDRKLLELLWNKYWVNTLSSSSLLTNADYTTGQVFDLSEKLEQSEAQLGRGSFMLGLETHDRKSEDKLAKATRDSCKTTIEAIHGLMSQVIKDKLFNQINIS
#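 Assay system: purified human Csn5 enzyme expressed in HEK293T cells; measure: % inhibition; also added: SCFSkp2-Nedd8OG substrate at 10 nM final; technique: fluorescence polarization; times: reaction 90 min, room temperature; medium: Tris buffer pH 7.5, NaCl, DTT, Tween-20, trehalose, ovalbumin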
# MBD2 inh = MBD2-methylated oligo binding inhibition; AID 686964; 370,000 compounds, 0.31% hits; TR-FRET, MBD2 binding to methylated oligonucleotide; Q9UBB5; inhibition, % at 4.4 µM; in the data active means inhibition above about 13%
# ATG4B inh = blocks human ATG4B protease cleavage of LC3 substrate | Q9Y4P1 | ATG4B cleavage of LC3-PLA2, NBD-HPC fluorescence, 1 h | inhibition, % at 8.33 µM | 340,000 compounds, 0.51% hits; in the data active means inhibition above about 40%
# The depositor's hits bear a star; . = no result shown.
SMILES,rCAG RNA binder,LEDGF integ inh,UHRF1 MBD2 ctr,CSN inh,MBD2 inh,ATG4B inh
Cc1ccc(-c2nnn3c2nc(NCCc2ccc(S(N)(=O)=O)cc2)c2ccccc23)cc1,5,-3,1,36*,-2,13
C=CCn1c(COc2ccccc2F)nnc1SCC(=O)NC(=O)NCc1ccco1,-3,0,1,-2,5,-1
O=S(=O)(c1ccc(Cl)s1)N1CCC(c2cn3ccccc3n2)CC1,8,1,0,.,-8,.
CSCCC1NC(=O)N(C(C)C(=O)Nc2cc(Cl)cc(Cl)c2)C1=O (stereo unspecified),2,-3,24*,-1,6,-1
C#CCOCCOCCOCCNc1nc(N2CCN(C(=O)CCCCCCCCCCNC(=O)[C@H](CO)n3cc(CCCSC)nn3)CC2)nc(N2CCN(C(=O)CCCCCCCCCCNC(=O)[C@H](CCCCN)n3cc(CCO)nn3)CC2)n1,8,-2,25*,14,-6,-4
COC(=O)[C@]12C[C@H](CC(=O)NCc3ccc(OC)c(OC)c3)C(=O)N(Cc3ccco3)C1=C[C@H](C(C)C)O[C@@H]2C1CC1,3,-4,0,.,-3,.
CCOC(=O)c1sc2nc(C)nc(NCc3ccccc3OC)c2c1C,4,4,5,-4,2,-10
CCOC(=O)CC1=NN(c2ccccc2)C(=O)/C1=C\c1ccc(N(C)C)cc1,5,-7,-5,5,-5,0
O=C(Nc1ccc(OCC(=O)N2CCOCC2)cc1)c1cncc(Br)c1,6,-1,4,80*,-3,1
COc1ccc(C2SCC(=O)N2c2ccccc2)cc1 (stereo unspecified),-4,-1,22*,-2,11,-3
NNC(=S)NCc1ccccc1,2,5,3,-1,-2,-3
COCC(C)n1c(C)cc(C(=O)COC(=O)CCc2nc3ccccc3c(=O)[nH]2)c1C (stereo unspecified),-3,0,26*,-1,1,-9
CC(C)N(CC#CCC1(O)c2ccccc2-c2ccccc21)CCO,-5,-1,28*,-2,12,-7
COc1ccc2c(c1)c(=O)oc1c(C)c(OC(C)C(=O)N[C@@H](Cc3c[nH]c4ccc(O)cc34)C(=O)O)ccc12 (stereo partly specified),69*,2,5,5,1,-13
CCC(CC)NC(=O)O[C@H]1CC[C@@]23CCCN2C(=O)CCC[C@H]3C1,.,-2,1,.,4,.
Oc1ccccc1Oc1ncc(Br)c(N2CCOCC2)n1,-1,-4,3,-2,1,-7
CCCCN1C(=O)/C(=C2/Sc3ccccc3N2C)S/C1=N\c1ncn[nH]1,7,3,2,45*,-5,3
Cc1[nH]c2ccccc2c1/C=N/NC(=O)c1cccc(Br)c1,.,.,.,2,.,-18
CCOC(=O)C1=C(COC(=O)[C@@H](NC(=O)c2cccc(C)c2)C(C)C)NC(=O)NC1C (stereo partly specified),0,-2,21*,5,3,-11
CCCCCNC(=O)C(C#N)c1nc2ccccc2nc1N1CCCC1 (stereo unspecified),.,.,.,14,.,-4
Cc1cc(N2CCN(C(c3ccnc4ccccc34)c3nnnn3-c3c(C)cccc3C)CC2)c2ccccc2n1 (stereo unspecified),17,0,24*,-1,3,.
COC(=O)[C@]12C[C@H](CC(=O)N3CCOCC3)C(=O)N(CCc3ccc(OC)c(OC)c3)C1=C[C@H](COCc1ccccc1)O[C@@H]2C,3,-2,-1,.,-2,.
Cc1ccc(S(=O)(=O)N2CCN(C(C)C(=O)N3CCCc4ccccc43)CC2)cc1 (stereo unspecified),-4,0,27*,4,1,-9
COCCCNC(=O)CSc1nc2c(sc(=S)n2-c2cc(Cl)ccc2OC)c(=O)[nH]1,21,-1,2,-1,3,1
COc1ccc(OC)c(NC(=O)COC(=O)CCS(=O)(=O)c2ccc(Cl)cc2)c1,-1,5,21*,2,4,-3
SMILES,rCAG RNA binder,LEDGF integ inh,UHRF1 MBD2 ctr,CSN inh,MBD2 inh,ATG4B inh
Cc1ccc(S(=O)(=O)NN2C(=O)/C(=C/c3cccnc3)SC2=S)cc1,24,0,-9,-3,-8,5
CCOC(=O)c1cc(-c2ccccc2)sc1NC(=O)CN1C(=O)NC(CC)(c2ccc(F)cc2)C1=O (stereo unspecified),16,-1,24*,4,3,-9
COCCCN1C(=O)[C@H](CC(=O)NCCCCc2ccccc2)[C@]2(C(=O)OC)CCCCC=C12,-1,3,4,.,-2,.
COc1ccc2c(CN3CCN(c4ccccc4OC)CC3)cc(=O)oc2c1,3,-4,-2,74*,0,.
CCOC(=O)c1c(NC(=O)c2ccc(S(=O)(=O)N3CCOCC3)cc2)sc2c1CCN(C)C2,-5,0,17,1,15*,-15
CCOc1nc(Nc2ccc(OC)c(Cl)c2)nc(OCC)n1,-4,-5,36*,-2,3,-1
Cc1ccc(-c2csc(/C(C#N)=C(\O)CCl)n2)cc1,35*,-1,-3,5,4,3
COC(=O)C[C@H]1CC[C@H]2[C@H](COc3ccc(NS(=O)(=O)c4ccccc4C)cc3C(=O)N2C)O1,5,-5,-1,.,3,.
CCCc1nnc(NC(=O)CCC(=O)NC2CCCC2)s1,-1,0,23*,-4,4,-4
C[C@@]12C(=O)N(CC3CC3)CC(=O)N1[C@H](C1CC1)[C@@H]1C(=O)N(c3ccccc3)C(=O)[C@@H]12,5,-1,39*,-4,-3,3
COc1cccc(N2CCN(C(=O)COc3cc(=O)n(C)c4ccccc34)CC2)c1,-2,-4,2,.,4,.
O=C(N[C@H](Cc1ccccc1)C(=O)NCC1CCCO1)[C@H]1O[C@@H](n2ccc(=O)[nH]c2=O)[C@H](O)[C@@H]1O (stereo partly specified),3,3,0,.,-3,.
O=C(NCC1CC1)C1(S(=O)(=O)c2ccccc2)CC=CC1,0,4,-6,3,-2,-4
Cc1cc(C)cc(C(=O)Nc2ccc(N3CCCC3)cc2)c1,3,-3,47*,16,1,-9
O=C(C[n+]1cccc(CNC(=O)c2ccc(OC(F)F)cc2)c1)Nc1cc(C(F)(F)F)ccc1Cl,13,-4,1,-15,-1,-6
COc1ccc(Cn2cc(COC(=O)NCC(C)C)nn2)cc1,3,-3,-1,.,0,.
Cc1ccc(OCC(=O)Nc2ccc(S(=O)(=O)N3CCN(C)CC3)cc2)cc1,-2,-1,46*,-4,3,1
C=CCN1C(c2cccc(C(F)(F)F)c2)=CS/C1=C(\C#N)c1nnc(N2CCOCC2)n1-c1ccccc1,2,-2,0,4,4,.
COc1ccc(Cc2nnc(NC(=O)c3ccc(C)cc3)s2)cc1OC,-2,6,3,1,0,4
COCCCNC(=O)/C=C/c1ccc(Cl)cc1Cl,-3,-3,-2,-1,-1,-9
C#CCOCCOCCOCCNc1nc(N2CCOCC2)nc(N2CCN(C(=O)CCCCCCCCCCNC(=O)[C@@H]([C@H](C)CC)n3cc(CCCCCN)nn3)CC2)n1,-1,6,22*,-4,8,-13
Cc1ccc(F)cc1C(=O)N1CCOCC1c1cc(C(=O)Nc2ccccc2)no1 (stereo unspecified),-1,-1,33*,2,-1,.
